From PubChem BioAssay
TRPC4 agonist: activators of mouse TRPC4 channel; Q9QUQ5; HEK293 TRPC4beta/mu-opioid, Fluo4 calcium fluorescence; stronger effect = higher value; B-score at 10 µM; hit rate 0.49% among 310,000;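 active = B-score above 5 SD of library B-scores, and initial fluorescence ratio not above library mean plus 5 SD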;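 note: positive B-score marks a calcium rise read as TRPC4 activation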
Target sequence (Q9QUQ5 whole entry, looked up): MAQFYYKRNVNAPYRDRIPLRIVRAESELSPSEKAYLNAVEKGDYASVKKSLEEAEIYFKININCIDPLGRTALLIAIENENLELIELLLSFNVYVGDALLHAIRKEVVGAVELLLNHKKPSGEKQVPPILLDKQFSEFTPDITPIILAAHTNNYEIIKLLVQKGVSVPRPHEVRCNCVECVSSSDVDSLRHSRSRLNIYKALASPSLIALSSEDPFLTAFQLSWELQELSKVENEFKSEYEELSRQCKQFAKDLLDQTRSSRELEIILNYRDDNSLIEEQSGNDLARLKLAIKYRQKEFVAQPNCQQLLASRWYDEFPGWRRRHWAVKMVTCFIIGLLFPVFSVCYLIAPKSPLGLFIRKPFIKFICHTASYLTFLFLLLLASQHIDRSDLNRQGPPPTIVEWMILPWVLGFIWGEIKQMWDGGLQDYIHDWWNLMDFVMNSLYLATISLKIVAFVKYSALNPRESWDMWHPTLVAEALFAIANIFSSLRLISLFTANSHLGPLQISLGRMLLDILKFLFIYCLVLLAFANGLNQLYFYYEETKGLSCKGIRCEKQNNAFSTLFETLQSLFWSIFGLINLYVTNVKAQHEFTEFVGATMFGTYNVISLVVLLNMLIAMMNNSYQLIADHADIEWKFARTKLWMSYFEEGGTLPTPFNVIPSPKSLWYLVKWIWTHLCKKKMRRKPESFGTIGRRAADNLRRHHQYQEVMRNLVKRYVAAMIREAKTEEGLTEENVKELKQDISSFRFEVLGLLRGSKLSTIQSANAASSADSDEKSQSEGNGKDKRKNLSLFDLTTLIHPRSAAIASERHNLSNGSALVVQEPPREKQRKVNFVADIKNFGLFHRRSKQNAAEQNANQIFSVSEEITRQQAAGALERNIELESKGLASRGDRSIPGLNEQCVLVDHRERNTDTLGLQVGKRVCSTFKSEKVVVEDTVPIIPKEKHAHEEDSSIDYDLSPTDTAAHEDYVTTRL
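Incubation: 45 min room-temperature Fluo4 loading, 110 s read / System: HEK293 cells stably co-expressing mouse TRPC4beta and mu-opioid receptor / Signal: Fluo4 fluorescence, kinetic / Control set: buffer (low) and maximal DAMGO (high) / Measure: integrated baseline-normalised fluorescence ratio, converted to per-well B score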
TRPC6 inh: inhibitors of mouse TRPC6 channel. HEK293-TRPC6, membrane potential dye, ACh-evoked depolarization; stronger effect = lower value. hit rate 1.1% among 310,000. Q61143. B-score at 10 µM. AID 2553;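 active = B-score under library mean minus 3 SD, initial fluorescence not abnormally high, positive integrated signal ratio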;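 note: B-score derived from integrated fluorescence ratio over the kinetic read; more negative B-score means stronger inhibition of depolarization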
TRPC4 inh: inhibitors of mouse TRPC4 channel; B-score at 10 µM; hit rate 0.39% among 300,000; HEK293 TRPC4beta/mu-opioid, DAMGO-evoked Fluo4 calcium flux; stronger effect = lower value; Q9QUQ5;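 active = B-score over 3 SD under the library average, no early fluorescence shift, positive overall ratio signal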
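test system = HEK293 cells with stable TRPC4beta plus mu-opioid receptor expression | detection = Fluo4 Ca2+ flux fluorescence | read-out = integrated fluorescence ratio relative to baseline, converted to per-well B score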
TRPC6 act: activators of mouse TRPC6 channel; hit rate 0.13% among 310,000; Q61143; B-score at 10 µM; HEK293-TRPC6 membrane potential dye fluorescence; stronger effect = higher value;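 active = B-score of the integrated fluorescence ratio above library mean plus 3 SD, and starting fluorescence ratio within library mean plus 5 SD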;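 note: higher score means more depolarization so channel activation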
DSG3 Ab inh: human desmoglein-3 autoantibody binding inhibition. DSG3-coupled beads, scFv-anti-DSG3-GFP binding, flow cytometry; stronger effect = lower value. P32926. hit rate 0.48% among 310,000. binding (percent of control), % at 10 µM;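 active = binding more than 3 SD below its plate's average and above zero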;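 note: hits lower antibody fragment binding to DSG3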
TRPC4 PAM: TRPC4 (mouse) allosteric potentiation; HEK293 TRPC4beta/mu-opioid, DAMGO EC20, Fluo-4 Ca2+ flux; stronger effect = higher value; B-score at 10 µM; hit rate 0.42% among 310,000; AID 2227;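 active = B-score of calcium response area above 5 SD of library B-scores, with initial fluorescence ratio within 5 SD of library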;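 note: B-score of integrated fluorescence ratio over time as area under calcium response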
TRPC4 sel inh 2: second check of whether TRPC6 inhibitors also affect mouse TRPC4 | HEK293 TRPC4/MOR, membrane potential dye fluorescence; channel activated by saturating DAMGO dose | hit rate 42% among 920 | shares compounds with TRPC6 inh | inhibition, % at 10 µM;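 active = compounds whose fluorescence signal differed from control wells by over 3 SD, either direction, in both duplicate plates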
TRPC4 spec: tests whether TRPC6 inhibitors also affect mouse TRPC4; AID 2777; activity change, negative = inhibition, % at 10 µM; hit rate 61% among 920; shares compounds with TRPC6 inh; HEK293 TRPC4/mu-opioid, membrane potential fluorescence;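 active = rise or fall in signal beyond 3 SD of buffer-only wells in both replicate plates, either sign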;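 note: integrated kinetic ratio of fluorescence range over baseline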
HEK293 MPD ctr 2-1: second check of TRPC6 inhibitor effects in parental HEK293 cells | shares compounds with TRPC6 inh | parental HEK293 membrane potential dye fluorescence; maximal acetylcholine challenge after compound addition | signal change vs control, % at 10 µM | hit rate 31% among 920;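 active = membrane potential signal moving either way by over 3 SD of the maximum-effect control, in both duplicate plates, meaning non-specific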
HEK293 MPD ctr-1: counter-screen for TRPC6 inhibitors: effect in parental HEK293 cells | parental HEK293 membrane potential dye fluorescence | membrane potential signal change, % at 10 µM | hit rate 60% among 920 | shares compounds with TRPC6 inh;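 active = membrane potential signal shifting up or down by more than 3 SD of buffer-only wells, on both duplicate plates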
HEK293 MPD ctr-2: parental HEK293 nonspecific activity of TRPC6 modulators. shares compounds with TRPC6 inh. membrane potential dye fluorescence. membrane potential signal change, % at 10 µM. hit rate 51% among 2,400. AID 488924;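 active = membrane potential signal moves up or down beyond 5 SD from buffer-only wells, on both duplicate plates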
HEK293 MPD ctr 2-2: second counter-screen for TRPC6 modulators: effect in parental HEK293 cells; shares compounds with TRPC6 inh; membrane potential dye fluorescence; after compound, maximal acetylcholine stimulation; inhibition, % at 10 µM; hit rate 14% among 2,400; AID 488926;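 active = membrane potential signal drops by more than 5 SD from the mean control signal, in both duplicate plates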;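 note: plate controls were acetylcholine ECmax control wells for no effect and buffer only wells for full effect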
TRPC4 ctr mod: mouse TRPC4 off-target activity of TRPC6 modulators; HEK293 TRPC4/mu-opioid, membrane potential fluorescence; percent change from control (negative = decrease, positive = increase), % at 10 µM; hit rate 69% among 2,400; shares compounds with TRPC6 inh;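 active = membrane potential signal moved up or down beyond 5 SD of buffer control wells, in both duplicate plates, actives on both sides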;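 note: plate controls were assay buffer wells for no effect and DAMGO maximal-effect wells for full effect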
TRPC4/MOR inh 2: second check of whether TRPC6 modulators also affect mouse TRPC4. shares compounds with TRPC6 inh. HEK293 TRPC4/mu-opioid, membrane potential dye fluorescence; stimulated with maximal-effect DAMGO. inhibition, % at 10 µM. hit rate 55% among 2,400. AID 488928;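 active = drop in membrane potential signal beyond 5 SD of the control wells in both duplicate plates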;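 note: TRPC4 counter screen for TRPC6 hits run under conditions tuned for TRPC6 not TRPC4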
TRPC6 block conf: mouse TRPC6 inhibitor confirmation | inhibition, % at 10 µM | shares compounds with TRPC6 inh | hit rate 43% among 3,300 | HEK293-TRPC6, membrane potential dye, ACh-evoked depolarization;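 active = fluorescence ratio falls more than 5 SD below the full-stimulation control mean, in both duplicate runs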;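 note: integrated fluorescence ratio of peak minus minimum over baseline after agonist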
TRPC6 act confirm: mouse TRPC6 activator confirmation. activation, % at 10 µM. hit rate 11% among 2,800. AID 488961. shares compounds with TRPC6 inh. HEK293-TRPC6 membrane potential dye fluorescence, FDSS;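 active = ratio signal rise beyond 5 SD above unstimulated control wells' mean, seen in both duplicate runs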;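 note: plate controls were buffer EC0 wells for no effect and acetylcholine ECmax response for full effect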
The depositor's hits bear a star; i = inactive; nt = no result shown. This is a sample that favours compounds with a hit; in the whole collection about 2.5% have one here.

SMILES	TRPC4 agonist	TRPC6 inh	TRPC4 inh	TRPC6 act	DSG3 Ab inh	TRPC4 PAM	HEK293 MPD ctr-2	HEK293 MPD ctr 2-2	TRPC4 ctr mod	TRPC4/MOR inh 2	TRPC6 block conf	TRPC6 act confirm	others
CCOC(=O)Cc1csc(NC(=O)Nc2cccc(OC)c2)n1	i	i	i	i	117.5	i	nt	nt	nt	nt	nt	nt
O=C(C1=C(O)C(=O)N(CCCn2ccnc2)C1c1cccc(Br)c1)c1ccco1 (configuration not stated)	i	i	i	i	101.8	i	nt	nt	nt	nt	nt	nt
C=CCn1c(=N)c(C(=O)NCCCOC)cc2c(=O)n3cccc(C)c3nc21	i	-5.23*	i	i	nt	i	225.5%*	83.0%*	39.5%*	i	i	nt
CC(Nc1ccc(Cl)cc1)c1cc(Cl)ccc1O (configuration not stated)	i	i	i	i	108.7	i	nt	nt	nt	nt	nt	nt
CCc1noc(C)c1C(=O)OCC(=O)NC(=O)c1ccccc1	i	i	i	i	109.5	i	nt	nt	nt	nt	nt	nt
COc1ccc(-c2cn3cccc(C)c3n2)cc1F	i	-8.01*	i	i	86.5	i	nt	nt	nt	nt	i	i	TRPC4 sel inh 2=i;TRPC4 spec=i;HEK293 MPD ctr 2-1=4.5%*;HEK293 MPD ctr-1=-198.5%*
CC[n+]1cccc(-c2nc3ccccc3s2)c1	i	-5.46*	i	i	104.0	i	-161.5%*	i	-26.0%*	i	i	i
C[C@H](CO)N1C[C@H](C)[C@@H](CN(C)C(=O)NC2CCCCC2)Oc2ccc(NC(=O)C3CCCCC3)cc2C1=O	nt	nt	nt	nt	99.6	nt	nt	nt	nt	nt	nt	nt
CCOc1ccc(NC(C)c2cc(Cl)ccc2O)cc1 (configuration not stated)	i	-5.19*	i	i	110.8	i	i	i	-15.0%*	37.5%*	i	i
CCN(CC)C(=O)CSc1nc2c(sc(=S)n2Cc2ccco2)c(=O)n1-c1ccccc1	i	i	i	i	101.5	i	nt	nt	nt	nt	nt	nt
O=C(C1CCC1)N1CCCc2cc(S(=O)(=O)N3CCN(c4ccccc4)CC3)ccc21	i	i	i	i	98.6	i	nt	nt	nt	nt	nt	nt
O=C(NNC(=O)c1ccc2nonc2c1)Nc1ccc(Cl)cc1	i	i	i	i	91.9	i	nt	nt	nt	nt	nt	nt
Cc1ccc(C(=O)OCCc2sc[n+](Cc3ccccc3)c2C)cc1	i	-9.43*	i	i	nt	i	nt	nt	nt	nt	79.8%*	i	TRPC4 sel inh 2=i;TRPC4 spec=-11.6%*;HEK293 MPD ctr 2-1=31.0%*;HEK293 MPD ctr-1=-170.0%*
CC1CCCN(CCCNC(=O)c2ccc3c(c2)N(Cc2ccc(F)cc2)C(=O)c2ccccc2S3=O)C1 (configuration not stated)	55*	-5.06*	i	i	105.0	i	i	i	i	77.0%*	57.0%*	i
CCn1c(C)c(C)c2cc(C(=O)NC3CCCCCC3)ccc21	i	i	i	i	101.3	i	nt	nt	nt	nt	nt	nt
O=C(O)CCCNC(=O)OCc1ccccc1	i	i	i	i	nt	i	nt	nt	nt	nt	nt	nt
CCCCn1c(N)c(N(CC(C)C)C(=O)COc2cc(C)ccc2Cl)c(=O)[nH]c1=O	nt	nt	nt	nt	101.3	nt	nt	nt	nt	nt	nt	nt
COc1ccc2ccccc2c1CNC(C)c1ccccc1 (configuration not stated)	i	i	i	i	105.7	i	nt	nt	nt	nt	nt	nt
c1cncc(CNc2ncnc3sc4c(c23)CCCC4)c1	i	i	i	i	107.6	i	nt	nt	nt	nt	nt	nt
CCN(CC)CCOC(=O)c1ccc(NC(=O)C2(c3ccccc3)CCCC2)cc1	i	-5.21*	i	i	117.3	i	125.0%*	i	15.5%*	58.0%*	i	nt
CN(c1cccc(NS(=O)(=O)c2cccs2)c1)S(C)(=O)=O	i	-6.1*	i	i	104.8	i	i	i	i	i	i	i
CCCCN(Cc1ccco1)S(=O)(=O)c1ccc(-c2ccc(=O)[nH]n2)s1	i	i	i	i	101.5	i	nt	nt	nt	nt	nt	nt
CC1=C(CC(=O)NCC(=O)NCC(=O)O)c2cc(F)ccc2/C1=C/c1ccc(S(C)=O)cc1 (configuration not stated)	i	i	i	i	92.9	i	nt	nt	nt	nt	nt	nt
CN1CCN(c2ccccc2NC(=O)c2ccc(Br)o2)CC1	i	-9.64*	i	i	98.0	i	nt	nt	nt	nt	86.7%*	i	TRPC4 sel inh 2=28.5%*;TRPC4 spec=i;HEK293 MPD ctr 2-1=i;HEK293 MPD ctr-1=i
Cc1cccc(CN2C(=O)c3ccccc3S(=O)(=O)c3ccc(C(=O)NCCCN4CCCC4)cc32)c1	i	-5.14*	i	i	113.1	i	i	i	i	57.0%*	41.0%*	i
COc1cc(CNCCCN2CCOCC2)cc(Cl)c1OCC(=O)NC(C)(C)C	i	i	i	i	97.3	i	nt	nt	nt	nt	nt	nt
